Data taken from ChEMBL document CHEMBL4145686, “Discovery of a Potent and Selective Steroidal Glucocorticoid Receptor Antagonist (ORIC-101)” (J Med Chem, 2018).
Calls of active or inactive are those of the source. The calls are words filed in the database; no cut-off is given here.

What was measured:
[1] = molecular target: T1, glucocorticoid receptor (GR) (Homo sapiens, UniProt P04150); assay: Agonist activity at human GR expressed in CHO-K1 cells incubated for 20 hrs by luciferase reporter gene assay relative to dexamethasone; type: cell-based; settings: CHO-K1 cells expressing human GR
T1 sequence (P04150 whole entry): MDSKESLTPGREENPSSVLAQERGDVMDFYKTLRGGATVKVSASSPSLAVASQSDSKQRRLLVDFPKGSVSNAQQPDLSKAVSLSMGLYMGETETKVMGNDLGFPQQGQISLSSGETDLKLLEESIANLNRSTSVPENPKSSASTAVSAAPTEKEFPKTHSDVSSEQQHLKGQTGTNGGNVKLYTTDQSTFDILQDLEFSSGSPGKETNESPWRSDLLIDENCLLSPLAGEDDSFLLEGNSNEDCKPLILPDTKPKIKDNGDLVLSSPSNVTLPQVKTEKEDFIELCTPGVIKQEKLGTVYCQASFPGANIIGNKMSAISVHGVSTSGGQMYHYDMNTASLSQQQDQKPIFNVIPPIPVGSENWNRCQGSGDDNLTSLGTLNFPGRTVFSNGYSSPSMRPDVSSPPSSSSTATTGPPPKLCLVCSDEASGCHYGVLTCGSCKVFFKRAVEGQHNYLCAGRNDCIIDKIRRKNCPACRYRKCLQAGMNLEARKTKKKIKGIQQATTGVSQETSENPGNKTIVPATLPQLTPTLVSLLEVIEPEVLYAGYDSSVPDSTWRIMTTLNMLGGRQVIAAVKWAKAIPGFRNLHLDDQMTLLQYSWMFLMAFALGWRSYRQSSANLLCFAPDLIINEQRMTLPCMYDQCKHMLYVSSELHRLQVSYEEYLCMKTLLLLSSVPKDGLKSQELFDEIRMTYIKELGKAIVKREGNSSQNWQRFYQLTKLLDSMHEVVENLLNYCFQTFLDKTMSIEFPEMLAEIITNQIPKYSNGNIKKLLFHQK

[2] = Clearance in rat at 0.5 mg/kg, iv; type: ADME, organism-based; settings: in vivo
[3] = Volume of distribution at steady state in mouse at 0.5 mg/kg, iv; type: ADME, organism-based; settings: in vivo, read-out: Vdss
[4] = Oral bioavailability in mouse at 5 mg/kg; type: ADME, organism-based; settings: in vivo
[5] = Cmax in mouse at 5 mg/kg, po; type: ADME, organism-based; set-up: dose 5 mg/kg, route oral; settings: in vivo
[6] = AUC in mouse at 5 mg/kg, po; type: ADME, organism-based; settings: in vivo
Progesterone receptor = molecular target: T2, Progesterone receptor (Homo sapiens, UniProt P06401); assay: Antagonist activity at human PR expressed in CHO-K1 cells assessed as reduction in progesterone-induced response incubated for 20 hrs by luciferase reporter gene assay; type: cell-based
T2 sequence (P06401 whole entry): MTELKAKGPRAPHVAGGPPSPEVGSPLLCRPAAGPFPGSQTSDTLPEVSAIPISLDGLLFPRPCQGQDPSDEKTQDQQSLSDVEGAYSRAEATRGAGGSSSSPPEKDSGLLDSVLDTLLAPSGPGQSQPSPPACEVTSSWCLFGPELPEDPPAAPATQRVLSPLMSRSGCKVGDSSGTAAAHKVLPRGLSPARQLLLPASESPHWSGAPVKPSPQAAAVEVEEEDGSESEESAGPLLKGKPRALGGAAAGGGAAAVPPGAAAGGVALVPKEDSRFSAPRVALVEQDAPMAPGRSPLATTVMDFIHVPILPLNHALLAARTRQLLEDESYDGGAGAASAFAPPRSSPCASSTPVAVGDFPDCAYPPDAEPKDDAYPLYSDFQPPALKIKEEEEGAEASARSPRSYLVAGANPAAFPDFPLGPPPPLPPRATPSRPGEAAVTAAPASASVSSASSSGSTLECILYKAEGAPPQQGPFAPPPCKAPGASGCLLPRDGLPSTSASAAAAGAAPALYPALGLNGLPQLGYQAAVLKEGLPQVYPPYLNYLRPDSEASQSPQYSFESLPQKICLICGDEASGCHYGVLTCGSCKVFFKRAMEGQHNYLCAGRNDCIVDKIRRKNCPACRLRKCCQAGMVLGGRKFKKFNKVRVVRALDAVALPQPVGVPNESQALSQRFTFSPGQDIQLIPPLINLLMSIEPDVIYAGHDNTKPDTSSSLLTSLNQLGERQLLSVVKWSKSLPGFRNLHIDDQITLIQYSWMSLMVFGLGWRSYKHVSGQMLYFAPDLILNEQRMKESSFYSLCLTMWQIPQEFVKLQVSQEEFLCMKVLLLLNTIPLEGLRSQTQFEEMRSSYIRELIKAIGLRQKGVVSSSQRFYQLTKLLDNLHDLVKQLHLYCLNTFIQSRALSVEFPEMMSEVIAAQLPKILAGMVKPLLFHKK

Glucocorticoid receptor = molecular target: T3, Glucocorticoid receptor (Canis lupus familiaris, UniProt A0A8C0QLS2); assay: Antagonist activity at GR in dog PBMC assessed as reduction in dexamethasone-induced GILZ gene expression incubated for 6 hrs by RT-qPCR method; type: cell-based
T3 sequence (A0A8C0QLS2 whole entry): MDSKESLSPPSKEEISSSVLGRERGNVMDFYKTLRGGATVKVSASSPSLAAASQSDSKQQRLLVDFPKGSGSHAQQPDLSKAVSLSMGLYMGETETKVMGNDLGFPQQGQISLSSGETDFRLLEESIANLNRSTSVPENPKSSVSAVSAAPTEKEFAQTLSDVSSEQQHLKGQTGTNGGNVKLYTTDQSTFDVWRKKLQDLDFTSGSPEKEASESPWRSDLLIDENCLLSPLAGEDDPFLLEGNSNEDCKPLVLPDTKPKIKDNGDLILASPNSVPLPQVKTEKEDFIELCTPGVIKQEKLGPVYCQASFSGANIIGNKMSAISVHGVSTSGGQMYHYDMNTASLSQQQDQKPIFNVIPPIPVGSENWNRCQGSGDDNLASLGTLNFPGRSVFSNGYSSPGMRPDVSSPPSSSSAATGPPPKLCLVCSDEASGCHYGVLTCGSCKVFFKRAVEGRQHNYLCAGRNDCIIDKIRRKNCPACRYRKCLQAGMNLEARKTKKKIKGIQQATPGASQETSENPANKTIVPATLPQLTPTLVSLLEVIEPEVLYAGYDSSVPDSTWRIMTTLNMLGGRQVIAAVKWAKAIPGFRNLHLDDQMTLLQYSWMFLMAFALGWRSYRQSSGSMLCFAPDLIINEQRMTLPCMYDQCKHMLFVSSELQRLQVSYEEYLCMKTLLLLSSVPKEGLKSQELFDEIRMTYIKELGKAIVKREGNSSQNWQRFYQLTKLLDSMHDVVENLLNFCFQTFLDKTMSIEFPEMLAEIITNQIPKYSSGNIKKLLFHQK

OVCAR-5 = assay: Antitumor activity against human OVCAR5 cells xenografted in chronic cortisol treated nude mouse assessed as reduction in tumor volume at 75 mg/kg, po BID dosed via gavage; type: functional, organism-based
How it was run: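 Cortisol given in drinking water at 100 mg/L before tumor implantation and throughout the study. Mice bearing established OVCAR5 xenografts, n = 10 per group. Gemcitabine 100 mg/kg and carboplatin 60 mg/kg given every 3 days for 4 doses. Antagonist given at 75 mg/kg twice daily by oral gavage for the whole study. Tumor volume tracked, mean ± SEM, with significance assessed on day 21.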

`CC(C)N(C)c1ccc([C@H]2C[C@@]3(C)[C@@H](CC[C@@]3(O)C#CC(C)(C)C)[C@@H]3CCC4=CC(=O)CC[C@@H]4[C@H]32)cc1` showed an Emax at 20 h [1] of 2.3%, a clearance [2] of 31.7 mL/min/kg and a Vd [3] of 5.01 L/kg. The bioavailability [4] was 21%, the Cmax [5] was 274 ng/mL and the AUC [6] was 644 ng·h/mL. For the same molecule, the IC50 (Progesterone receptor) was 21 nM, the IC50 (Glucocorticoid receptor) was 34.3 nM and the TGI (OVCAR-5) was “inactive”.
